T cruzi growth-1 = inhibitors of T. cruzi proliferation | T. cruzi beta-gal in NIH3T3, GalScreen luminescence, 90 h | inhibition, % at 8.34 µM | 77,000 compounds, 5.9% hits;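 active means mean inhibition above about 93%, with at least 55% of replicates each passing it, limit read from the data, passing the limit was not always enough; inconclusive means only one of those two conditions holds; inactive means neither condition holds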
IDH1 mut inh = inhibitors of human IDH1 R132H. O75874. IDH1 R132H reductase, diaphorase/resazurin fluorescence, 60 min. inhibition, % at 10 µM. 70,000 compounds, 0.18% hits. AID 624101; in the data active means inhibition above about 34%; inconclusive means no clear call, values can overlap the other calls; inactive means below about 11%;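 further: 0% = DMSO and 100% = no enzyme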
GASC1 inh = blocks human GASC-1 (KDM4C) demethylase activity | inhibition, % at 12.5 µM | Q9H3R0 | AID 720574 | GST-KDM4C 2-372, H3K9me3 peptide, LANCE TR-FRET | 96,000 compounds, 0.15% hits;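 active means mean replicate inhibition above about 25%, with at least 55% of replicates also reaching it, limit read from the data, passing the limit was not always enough; inconclusive means only one of those two conditions met; inactive means neither condition met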
Target sequence (Q9H3R0 2-372 limits assumed): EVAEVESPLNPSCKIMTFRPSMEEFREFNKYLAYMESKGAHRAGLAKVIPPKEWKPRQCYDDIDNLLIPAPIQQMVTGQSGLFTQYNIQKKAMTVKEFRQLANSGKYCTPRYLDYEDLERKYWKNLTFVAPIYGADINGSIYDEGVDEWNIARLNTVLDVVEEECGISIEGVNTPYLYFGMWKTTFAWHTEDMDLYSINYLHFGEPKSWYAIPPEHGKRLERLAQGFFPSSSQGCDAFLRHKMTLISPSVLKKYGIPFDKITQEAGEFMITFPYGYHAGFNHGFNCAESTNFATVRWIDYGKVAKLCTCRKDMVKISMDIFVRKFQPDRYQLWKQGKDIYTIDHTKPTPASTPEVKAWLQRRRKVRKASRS
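Assay system: GST-GASC-1 enzyme fragment 2-372 | Amount: 10 nM enzyme | Medium: HEPES buffer, pH 7.5, plus ascorbate | Reagent: H3K9me3 peptide substrate, Fe(II), 2-oxoglutarate | Doses: Single-point compound screen | Incubation: 30 min demethylation and 1 h detection at room temperature | Measured by: LANCE TR-FRET, excitation 340 nm, emissions 618 and 671 nm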
T cruzi growth-2 = Trypanosoma cruzi proliferation inhibition. shares compounds with T cruzi growth-1. T. cruzi beta-gal in NIH3T3, GalScreen luminescence, 90 h. inhibition, % at 8.35 µM. 5,600 compounds, 72% hits. AID 651739;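 active means mean replicate inhibition above about 95% and at least 55% of replicates individually reaching it, limit read from the data; inconclusive means only one of the two criteria is met; inactive means neither criterion is met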
T cruzi growth-3 = inhibitors of T. cruzi proliferation | T. cruzi beta-gal in NIH3T3, GalScreen luminescence, 90 h | shares compounds with T cruzi growth-1 | 5,600 compounds, 21% hits | AID 651740 | inhibition, % at 2.09 µM;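 active means mean inhibition above about 95%, with at least 55% of replicates also reaching it, limit read from the data; inconclusive means meets just one of the two conditions; inactive means meets neither condition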;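 further: plate controls were neutral control median for no effect and positive control median for full effect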
3T3 cytotox = cytotoxicity in mouse NIH/3T3 fibroblasts. shares compounds with T cruzi growth-1. NIH/3T3 viability, CellTiter-Glo ATP luminescence, 90 h. cytotoxicity (signal decrease), % at 8.35 µM. 5,600 compounds, 14% hits;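 active means mean signal decrease across replicates above about 35% based on untreated-well scatter, with enough replicates individually passing, limit read from the data; inconclusive means no rule stated though some were filed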;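 further: 0% = median of neutral control wells and 100% = median of positive control wells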
3T3 cytotox 2 = kills mouse NIH/3T3 fibroblasts. shares compounds with T cruzi growth-1. NIH/3T3 viability, CellTiter-Glo ATP luminescence, 90 h. inhibition, % at 24.9 µM. 5,600 compounds, 56% hits. AID 651744;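 active means mean loss of cell viability signal at or above a set limit, and enough replicates individually reaching it; inconclusive means meets only the mean limit or only the replicate share; inactive means meets neither condition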;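 further: 0% = median of neutral control wells and 100% = median of positive control wells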
* marks the source's active call; other numbers are inactive results; ? = inconclusive; . = no result shown. The sample as a whole holds a higher share of hits than the screen did.

SMILES	T cruzi growth-1	IDH1 mut inh	GASC1 inh	T cruzi growth-2	T cruzi growth-3	3T3 cytotox	3T3 cytotox 2
N#C[C@H]1[C@H](c2ccc(-c3ccccc3F)cc2)[C@H](CO)N1C(=O)c1ccccn1	21	.	4	.	.	.	.
CC1(CO)C=Cc2c(cc(O)c3c(=O)c(-c4ccc(O)cc4)coc23)O1 (configuration not stated)	.	0	.	.	.	.	.
O=C(Nc1ccc(F)cc1)N1CCCCN2[C@H](CO)[C@H](c3ccc(-c4ccncc4)cc3)[C@H]2C1	87	.	-2	.	.	.	.
Cc1nn(CC(=O)Nc2ccc(O)cc2)c(C)c1[N+](=O)[O-]	.	0	.	.	.	.	.
C[C@@H](O)C#Cc1ccc([C@@H]2[C@H]3CN(C(=O)c4cccc(F)c4)CCCCN3[C@H]2CO)cc1	36	.	0	.	.	.	.
C[C@@H]1CN([C@@H](C)CO)C(=O)Cc2cc(NC(=O)Nc3ccccc3)ccc2O[C@H]1CN(C)Cc1ccc(Cl)c(Cl)c1	41	-1	3	.	.	.	.
Cc1ccccc1-c1ccc2c(c1)O[C@H](CN(C)C(=O)Nc1ccccc1)[C@H](C)CN([C@H](C)CO)S2(=O)=O	73	-3	-4	.	.	.	.
COCCNC(=O)Nc1ccc2nc(-c3ccccn3)c(-c3ccccn3)nc2c1	.	-1	.	.	.	.	.
C[C@H](CO)N1C[C@H](C)[C@@H](CN(C)S(=O)(=O)c2ccc(F)cc2)OCCCC[C@H](C)Oc2ccc(NC(=O)Nc3ccc4c(c3)OCO4)cc2C1=O	100*	4	17	110*	62	-23	4
COC(=O)c1c(NC(=O)c2ccc(Cn3cc(Cl)cn3)cc2)sc2c1CCC2	.	0	.	.	.	.	.
COc1ccccc1-c1ccc2c(c1)O[C@H](CN(C)S(=O)(=O)c1ccc(C)cc1)[C@@H](C)CN([C@@H](C)CO)S2(=O)=O	126*	4	-2	104*	66	39*	36*
Cc1noc(C)c1NC(=O)Nc1ccc2c(c1)C(=O)N(C)[C@H]1CC[C@H](CC(=O)N[C@H]3CCN(Cc4ccccc4)C3)O[C@H]1CO2	106*	.	0	-20	-18	6	2
COc1ccccc1C#Cc1ccc2c(c1)O[C@H](CN(C)Cc1cncnc1)[C@@H](C)CN([C@H](C)CO)S2(=O)=O	92	.	1	.	.	.	.
COc1ccc(Cn2c(C)cc(O)cc2=O)cc1OC	.	-1	.	.	.	.	.
C[C@H](CO)N1C[C@H](C)[C@@H](CN(C)C)Oc2cc(C3=CCCCC3)ccc2S1(=O)=O	-56	0	1	.	.	.	.
C[C@@H]1CN([C@H](C)CO)C(=O)Cc2cc(NC(=O)c3ccncc3)ccc2O[C@H]1CN(C)Cc1ccc(Oc2ccccc2)cc1	105*	0	0	109*	36	4	103*
C[C@H]1CN([C@@H](C)CO)S(=O)(=O)c2ccc(C#CC3CC3)cc2O[C@@H]1CN(C)C(=O)C1CCC1	78	.	1	.	.	.	.
C[C@@H]1CN([C@H](C)CO)S(=O)(=O)c2ccc(/C=C/c3ccccc3)cc2O[C@@H]1CN(C)Cc1cccnc1	128*	0	-2	91	91	83*	96*
CC(C)CC#Cc1ccc2c(c1)O[C@@H](CN(C)C(=O)CC1CC1)[C@@H](C)CN([C@H](C)CO)S2(=O)=O	.	1	-1	.	.	.	.
O=C(C[C@H]1CC[C@@H]2[C@H](COC[C@H](O)CN2C(=O)Nc2ccc(Cl)cc2)O1)NCCc1ccncc1	109*	.	0	91	83	10	25
O=C(NCCN1CCOCC1)C1COc2ccccc2O1 (configuration not stated)	.	0	.	.	.	.	.
C[C@H]1CCCCO[C@H](CN(C)S(=O)(=O)c2ccc(F)cc2)[C@@H](C)CN([C@@H](C)CO)C(=O)c2cc(NC(=O)Nc3ccc(F)cc3)ccc2O1	107*	.	-3	105*	108*	3	10
COc1ccccc1-n1c(CSc2nc3cc(C(=O)N4CCCC4)ccc3s2)nc2ccccc2c1=O	.	0	.	.	.	.	.
C[C@@H]1CN([C@H](C)CO)C(=O)c2cc(NC(=O)Nc3ccc(C(F)(F)F)cc3)ccc2O[C@@H](C)CCCCO[C@H]1CN(C)C(=O)C1CCCCC1	122*	.	0	102*	117*	16	47*
O=C(COc1ccc(Cl)cc1)Nc1ccc(O)c(-c2nc3ccccc3o2)c1	.	0	.	.	.	.	.
SMILES	T cruzi growth-1	IDH1 mut inh	GASC1 inh	T cruzi growth-2	T cruzi growth-3	3T3 cytotox	3T3 cytotox 2
Cc1ccc(S(=O)(=O)Nc2ccc3c(c2)C(=O)N([C@H](C)CO)C[C@@H](C)[C@H](CN(C)C(=O)Nc2ccc(F)cc2)OCCCC[C@H](C)O3)cc1	100*	0	-1	106*	47	-38	16
C[C@@H]1CCCCO[C@H](CN(C)Cc2ccc3c(c2)OCO3)[C@H](C)CN([C@@H](C)CO)C(=O)c2cc(NC(=O)c3ccncc3)ccc2O1	112*	0	1	15	5	-4	-38
Cc1noc(C)c1S(=O)(=O)N(C)C[C@H]1OCCCC[C@H](C)Oc2ccc(NC(=O)Nc3ccc4c(c3)OCO4)cc2C(=O)N([C@@H](C)CO)C[C@@H]1C	?	1	-1	106*	4	0	-3
CCOC(=O)c1c(NC(=O)Cn2nc([N+](=O)[O-])c(Cl)c2C)sc2c1CCC2	.	0	.	.	.	.	.
CSc1nc(N)nc(SCC(=O)c2ccc(Cl)s2)c1C#N	.	0	.	.	.	.	.
C/C=C/c1ccc([C@H]2[C@@H](CO)N3CCCCN(C(=O)Nc4ccc(F)cc4)C[C@@H]23)cc1	85	.	0	.	.	.	.
COc1ccccc1-c1ccc([C@@H]2[C@@H](CO)N3CCCCN(C(=O)CN4CCOCC4)C[C@H]23)cc1	32	.	-1	.	.	.	.
COc1cccc(-c2ccc3c(c2)[C@H]2[C@H](CCN2C(=O)CC2CC2)[C@H](CO)N3C)c1	9	.	2	.	.	.	.
Cc1noc(C)c1NC(=O)Nc1ccc2c(c1)C(=O)N([C@@H](C)CO)C[C@H](C)[C@H](CN(C)C(=O)Nc1ccc(C(F)(F)F)cc1)OCCCC[C@H](C)O2	110*	0	-2	96*	78	3	-9
CCCC#Cc1ccc2c(c1)O[C@H](CN(C)Cc1ccccn1)[C@H](C)CN([C@H](C)CO)S2(=O)=O	45	0	1	.	.	.	.
C[C@@H]1CCCCO[C@@H](CN(C)S(=O)(=O)c2ccc(F)cc2)[C@@H](C)CN([C@@H](C)CO)C(=O)c2cc(NC(=O)Nc3ccc(C(F)(F)F)cc3)ccc2O1	93	.	-1	.	.	.	.
Cc1ccc(-c2csc3ncnc(SCC(=O)Nc4ccccc4C(C)C)c23)cc1	.	2	.	.	.	.	.
C[C@H]1CN([C@@H](C)CO)C(=O)c2cccc(NC(=O)c3ccc(-c4nccs4)cc3)c2O[C@H]1CN(C)C(=O)Nc1ccc(C(F)(F)F)cc1	95	.	-3	.	.	.	.

Screens from PubChem.
